VIM-2 inhibitor – inhibitors of Pseudomonas aeruginosa VIM-2 metallo-beta-lactamase; purified VIM-2, nitrocefin hydrolysis, epi-absorbance fluorescence; inhibition, % at 5.6 µM; 0.89% of 290,000 active;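 active means inhibition above the mean of all tested compounds plus 3 SD, cutoff set per screening run, cut at about 7.5% in these data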;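 further: red hydrolysis product quenches plate fluorescence so inhibitors raise well fluorescence; 0% = enzyme with DMSO and 100% = DMSO without enzyme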
PolyA inh – yeast polyadenylation inhibition; S. cerevisiae SKY197-pL101 polyadenylation reporter, beta-gal luminescence; efflux-impaired pdr1/pdr3 knockout yeast; score 100 = 6 SD above DMSO; activity score, % at 12 µM; 0.02% of 300,000 active;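 active means lowest replicate activity score at least 50, where 100 means six control SD above control mean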;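 further: yeast exposed to compound for 9 h at 30 °C; higher score means more reporter readthrough which indicates perturbed polyadenylation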
NALP3 yeast inh – inhibitors of NALP3 inflammasome in yeast | Yeast reconstituted NLRP3/ASC/caspase-1, beta-gal luminescence, 24 h | inhibition, % at 10 µM | 0.39% of 330,000 active | AID 2825;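 active means inhibition of 50% or more; inactive means inhibition below 50%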;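 further: plate controls were induced DMSO wells for no effect and uninduced yeast grown without galactose for full effect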
NALP1 yeast inh – inhibitors of NALP1 inflammasome in yeast | inhibition, % at 10 µM | S. cerevisiae NALP1/ASC/caspase-1 growth, X-gal OD620, 72 h | AID 2071 | 0.61% of 280,000 active; in the data active means inhibition mostly above about 24%, no sharp cut-off; inactive means mostly below about 32%
SUMO Mot1 rescue – SUMOylation pathway inhibition by Mot1-301 growth rescue; S. cerevisiae Mot1-301 growth rescue, ATP luminescence, 38.5C; percent above DMSO median, 100 means doubled; growth rescue, % at 18.8 µM; 1% of 320,000 active; AID 2716;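 active means every valid replicate shows activation above 250% relative to neutral control wells; inactive means the rest, any valid replicate at or below 250%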;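 further: OY570 slx delta 5 strain wells were the positive control but not used for scaling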
IMP-1 inh-1 – blocks Pseudomonas aeruginosa IMP-1 metallo-beta-lactamase | inhibition, % at 5.6 µM | 0.45% of 290,000 active | purified IMP-1, nitrocefin hydrolysis, epi-absorbance fluorescence;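 active means inhibition above the mean plus 3 SD of all compounds in the same screening run, cut at about 4.5% in these data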;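 further: 0% = IMP-1 with DMSO and 100% = DMSO wells lacking enzyme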
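System: purified recombinant IMP-1 beta-lactamase. Medium: Zinc- and detergent-supplemented HEPES buffer, pH 7.1. Compound: one 5.6 µM dose […]. Schedule: 15 min preincubation plus 25 min reaction at 25 °C. Technique: Epi-absorbance fluorescence, 480 nm excitation, 530 nm emission.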
IMP-1 inh-2 – IMP-1 inhibition, counter-screen for VIM-2 inhibitors; shares compounds with VIM-2 inhibitor; purified IMP-1, nitrocefin hydrolysis, epi-absorbance fluorescence; inhibition, % at 5.6 µM; 1,300 tested, under 10 active; call rule not given here;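 further: 0% = enzyme with vehicle and 100% = vehicle without enzyme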
VIM-2 FRET ctr – VIM-2 FRET inhibition, artifact counter-screen; shares compounds with VIM-2 inhibitor; purified VIM-2, CCF2 FRET substrate hydrolysis; inhibition, % at 5.6 µM; 23% of 1,300 active; AID 1857;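 active means inhibition above the mean of all tested compounds plus 3 SD, cut at about 19% in these data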;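 further: 0% = VIM-2 plus DMSO and 100% = no enzyme wells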
TEM-1 inh – blocks E. coli TEM-1 beta-lactamase in VIM-2 selectivity screen | AID 1866 | shares compounds with VIM-2 inhibitor | 3% of 1,300 active | Purified TEM-1, nitrocefin hydrolysis, epi-absorbance fluorescence | inhibition, % at 5.6 µM;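 active means inhibition above that campaign's mean inhibition plus 3 SD, cut at about 0.46% in these data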;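 further: 0% = TEM-1 with DMSO and 100% = TEM-1 with 100 µM potassium clavulanate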
Target sequence (P62593 whole entry, looked up): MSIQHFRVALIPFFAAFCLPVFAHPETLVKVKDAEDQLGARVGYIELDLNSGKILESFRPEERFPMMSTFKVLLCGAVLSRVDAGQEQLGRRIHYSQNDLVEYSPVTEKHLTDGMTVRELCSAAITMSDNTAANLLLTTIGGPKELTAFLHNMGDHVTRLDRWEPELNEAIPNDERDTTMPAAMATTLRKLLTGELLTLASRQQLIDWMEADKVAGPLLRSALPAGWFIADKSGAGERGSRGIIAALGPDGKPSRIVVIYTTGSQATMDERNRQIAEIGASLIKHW
VIM-2 inh conf – confirmation of P. aeruginosa VIM-2 metallo-beta-lactamase inhibitors | inhibition, % at 5.6 µM | purified VIM-2, nitrocefin hydrolysis, epi-absorbance | shares compounds with VIM-2 inhibitor | 96% of 1,300 active;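 active means inhibition of the VIM-2 beta-lactamase enzyme above about 11% from the earlier first-round screen, limit read from the data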;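 further: 0% = VIM-2 with DMSO and 100% = buffer wells without enzyme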
Numbers without * were called inactive; . = not tested or not shown. An excerpt weighted towards active compounds, which were near 2.9% of everything screened.

SMILES	VIM-2 inhibitor	PolyA inh	NALP3 yeast inh	NALP1 yeast inh	SUMO Mot1 rescue	IMP-1 inh-1	IMP-1 inh-2	VIM-2 FRET ctr	TEM-1 inh	VIM-2 inh conf
COCc1cc(C)nc(SCC(=O)Nc2cc3c(cc2C#N)OCO3)c1C#N	-2	18	15	5	-1	-4	.	.	.	.
Cc1c(C)c2c(OCC(=O)N3CCC[C@H]3C(=O)O)cc3c(c2oc1=O)CCC(C)(C)O3	70*	-1	4	14	24	-3	-4	85*	-6	72*
CC/C(=N/Nc1ccccc1C)c1cnnc(SC)n1	2	11	16	30	17	-2	.	.	.	.
CN1CCN(c2ccc(NC(=O)COc3cccc4ccccc34)cc2)CC1	28*	16	28	27	189	-3	-3	-5	-4	33*
COc1ccc(N=c2oc3cc(O)ccc3cc2C(=O)NCC2CCCO2)cc1 (stereo unspecified)	-4	-13	13	11	4	-3	.	.	.	.
Cn1c(-c2sccc2OCc2ccccc2)n[nH]c1=S	35*	6	23	-17	9	-2	-2	72*	-7	54*
CN1CCN(C(=O)CSc2nc(-c3cccs3)ccc2C#N)CC1	28*	17	-3	.	13	-2	-3	4	-7	50*
Clc1ccc(-c2ccc(CNCc3ccccn3)o2)cc1	24*	-16	18	-18	20	-2	-3	-19	-6	42*
CCCCN(C)S(=O)(=O)c1cc2c3c(c1)CCC(=O)N3CCC2	-3	9	1	18	0	-2	.	.	.	.
Cc1cc2cc(C)c3nnc(SCC(=O)NCc4ccco4)n3c2cc1C	13*	5	-1	8	154	-4	-1	8	0	24*
O=C(NCCCN1CCCCCC1)c1cc2c(=O)oc3ccccc3c2s1	16*	-3	20	18	-15	0	-3	2	-14	25*
O=C(COc1ccc2c3c(c(=O)oc2c1)CCC3)NCc1ccncc1	29*	-8	-2	-10	18	-2	-3	-3	-4	39*
Cc1ccccc1C(=O)NNc1ncnc2c1cnn2C	-2	12	0	-8	-8	-2	.	.	.	.
Cc1oc2c(C)c3oc(=O)c(CCC(=O)NCCCn4ccnc4)c(C)c3cc2c1C	24*	11	2	10	-13	1	-2	-10	-8	30*
Cc1ccc(NS(=O)(=O)c2ccc(C(=O)Nc3nncs3)cc2)cc1	.	.	9	.	6	.	.	.	.	.
CCN(CC)C(=O)CSc1nnc2c3ccccc3n(C)c2n1	14*	-26	20	-5	7	-6	-3	0	-5	24*
CCOC(=O)CC1(NC(=O)c2cc(COc3cccc(OC)c3)on2)CCCCC1	0	5	30	11	0	-2	.	.	.	.
CCNC(=O)C1CC(=O)N(c2ccc(OCC)cc2)C1 (stereo unspecified)	-3	4	10	7	-5	-2	.	.	.	.
CCc1nc(C(N)=O)c2[nH]c(=O)n(-c3ccccc3F)c2n1	-2	-29	1	-3	26	-3	.	.	.	.
CC(=O)Nc1ccc(S(=O)(=O)N[C@@H](C)C(=O)N2CCN(c3ccccn3)CC2)cc1	.	0	-14	.	0	.	.	.	.	.
CC(C)C(C(=O)NCC1CCCO1)N(C(=O)CNS(=O)(=O)c1ccccc1)C1CCCCC1 (stereo unspecified)	0	-6	5	6	-4	-2	.	.	.	.
CN(CC(=O)NCCCN1CCOCC1)S(=O)(=O)c1ccc(Cl)cc1	.	.	17	.	-15	.	.	.	.	.
CSc1sc(C(=O)NC(=O)NCc2ccncc2)c(C)c1-c1ccon1	32*	5	9	4	5	-2	-3	-7	-6	42*
CC(/C=N/NC(=S)Nc1cccc(S(=O)(=O)N(C)C)c1)c1ccccc1 (stereo unspecified)	46*	21	7	11	27	-4	-2	67*	-3	52*
S=c1[nH]nc(-c2ccc(Br)cc2)n1Cc1ccco1	2	-1	27	13	5	-3	.	.	.	.
SMILES	VIM-2 inhibitor	PolyA inh	NALP3 yeast inh	NALP1 yeast inh	SUMO Mot1 rescue	IMP-1 inh-1	IMP-1 inh-2	VIM-2 FRET ctr	TEM-1 inh	VIM-2 inh conf
CCCNC(=O)COc1ccc(-c2nn(C)c(=O)c3ccccc23)cc1	13*	13	4	8	110	-1	-2	-1	-3	20*
COc1ccccc1C(=O)NC(=O)COC(=O)c1cc[n+]([O-])cc1	.	8	9	.	-9	.	.	.	.	.
CCOC(=O)c1c(NC(=O)CSc2ncn[nH]2)sc(C(C)=O)c1C	24*	-12	14	8	-31	-4	-2	-2	-6	32*
CCN(CC)CCOC(=O)c1cccc2c1-c1ccccc1C2O (stereo unspecified)	25*	4	16	16	10	0	-5	4	-9	43*
Cc1nc2ccccc2c2oc(C(=O)NCCCN3CC(C)CC(C)C3)cc12 (stereo unspecified)	15*	8	12	16	34	-2	-2	1	-6	24*
Cc1c(OCC(=O)NCc2cccnc2)ccc2c3c(c(=O)oc12)CCC3	27*	7	10	26	83	0	-4	-1	-11	31*
CCOC(=O)c1cc(=O)[nH]c2ccccc12	-4	1	6	0	.	-4	.	.	.	.
CCCOc1ccccc1C(=O)Nc1ccc(S(=O)(=O)N2CCN(C)CC2)cc1	51*	5	21	6	3	-1	-2	-1	-7	65*
Cc1c(OCC(=O)NCCCn2ccnc2)ccc2c3c(c(=O)oc12)CCCC3	54*	4	2	-4	27	-3	-3	-8	-14	64*
O=C(Nc1nc2ccccc2[nH]1)c1cc(F)cc(F)c1	-2	-12	35	-39	12	-2	.	.	.	.
Cc1ccc(C(=O)N/C(=C/c2ccco2)C(=O)NCCCn2ccnc2)cc1	-1	9	3	20	5	0	.	.	.	.
CCOC(=O)c1c(C)n(-c2ccc(C)cc2)c2ccc(OCC(O)CN3CCN(C)CC3)cc12 (stereo unspecified)	15*	.	.	14	.	-1	-3	-1	-6	26*
CCC(C)c1ccccc1NC(=S)NC(=O)c1ccco1 (stereo unspecified)	-2	-17	-10	2	-14	-2	.	.	.	.

Assay outcomes: PubChem, several laboratories
